Legend:
Type in all cases: functional
RXF 393 = assay: Cytotoxicity against human RXF393 cells after 2 days by sulforhodamine B assay; conditions: RXF 393, 48 h
Procedure, shortened: (§1)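 NCI60 multi-dose screen, 59 human tumour lines available. Cells exposed to compound across a 5-log mol/L concentration range for 2 days, then fixed and stained with sulphorhodamine B, optical density read. Growth inhibition calculated against time-zero control and untreated cells. GI50 derived from the dose series, average of two replicates.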

HT-29 = assay: Cytotoxicity against human HT-29 cells after 2 days by sulforhodamine B assay; conditions: HT-29, 48 h; procedure, shortened: as §1
RPMI-8226 = assay: Cytotoxicity against human RPMI8226 cells after 2 days by sulforhodamine B assay; conditions: RPMI-8226, 48 h; procedure, shortened: as §1
Malme-3M = assay: Cytotoxicity against human MALME-3M cells after 2 days by sulforhodamine B assay; conditions: 48 h; procedure, shortened: as §1
CAKI-1 = assay: Cytotoxicity against human CAKI-1 cells after 2 days by sulforhodamine B assay; conditions: CAKI-1, 48 h; procedure, shortened: as §1
SW-620 = assay: Cytotoxicity against human SW620 cells after 2 days by sulforhodamine B assay; conditions: SW-620, 48 h
Procedure, shortened: (§2)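 NCI DTP NCI60 multi-dose screen (59 human tumour lines available). Cells exposed to compound over a 5-log mol/L concentration range for 2 days, then fixed and stained with sulphorhodamine B, with optical density read. Growth inhibition calculated relative to time-zero cells and untreated cells, giving GI50 (half-maximal growth inhibition concentration). Average of two replicates.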

HOP-92 = assay: Cytotoxicity against human HOP92 cells after 2 days by sulforhodamine B assay; conditions: HOP-92, 48 h; procedure, shortened: as §1
[1] = Cytotoxicity against human NCI-ADR-RES cells after 2 days by sulforhodamine B assay; conditions: 48 h; procedure, shortened: as §1
TK-10 = assay: Cytotoxicity against human TK10 cells after 2 days by sulforhodamine B assay; conditions: TK-10, 48 h; procedure, shortened: as §2
PC-3 = assay: Cytotoxicity against human PC3 cells after 2 days by sulforhodamine B assay; conditions: PC-3, 48 h; procedure, shortened: as §1
SNB-75 = assay: Cytotoxicity against human SNB75 cells after 2 days by sulforhodamine B assay; conditions: SNB-75, 48 h; procedure, shortened: as §2
COLO 205 = assay: Cytotoxicity against human COLO205 cells after 2 days by sulforhodamine B assay; conditions: COLO 205, 48 h; procedure, shortened: as §1
MDA-MB-231 = assay: Cytotoxicity against human MDA-MB-231 cells after 2 days by sulforhodamine B assay; conditions: MDA-MB-231, 48 h; procedure, shortened: as §1
A549 = assay: Cytotoxicity against human A549/ATCC cells after 2 days by sulforhodamine B assay; conditions: A549, 48 h; procedure, shortened: as §1
[2] = Cytotoxicity against human Hs578T cells after 2 days by sulforhodamine B assay; conditions: Hs-578T, 48 h; procedure, shortened: as §1
MOLT-4 = assay: Cytotoxicity against human MOLT4 cells after 2 days by sulforhodamine B assay; conditions: MOLT-4, 48 h; procedure, shortened: as §1
IGROV-1 = assay: Cytotoxicity against human IGROV1 cells after 2 days by sulforhodamine B assay; conditions: IGROV-1, 48 h; procedure, shortened: as §1
U-251 = assay: Cytotoxicity against human U251 cells after 2 days by sulforhodamine B assay; conditions: U-251, 48 h; procedure, shortened: as §2
A498 = assay: Cytotoxicity against human A498 cells after 2 days by sulforhodamine B assay; conditions: A498, 48 h; procedure, shortened: as §1
SNB-19 = assay: Cytotoxicity against human SNB19 cells after 2 days by sulforhodamine B assay; conditions: SNB-19, 48 h; procedure, shortened: as §2
NCI-H522 = assay: Cytotoxicity against human NCI-H522 cells after 2 days by sulforhodamine B assay; conditions: NCI-H522, 48 h; procedure, shortened: as §1
T47D = assay: Cytotoxicity against human T47D cells after 2 days by sulforhodamine B assay; conditions: 48 h; procedure, shortened: as §2
MDA-MB-468 = assay: Cytotoxicity against human MDA-MB-468 cells after 2 days by sulforhodamine B assay; conditions: MDA-MB-468, 48 h; procedure, shortened: as §1
786-0 = assay: Cytotoxicity against human 786-0 cells after 2 days by sulforhodamine B assay; conditions: 786-0, 48 h; procedure, shortened: as §1
SF-268 = assay: Cytotoxicity against human SF268 cells after 2 days by sulforhodamine B assay; conditions: SF-268, 48 h; procedure, shortened: as §1
DU-145 = assay: Cytotoxicity against human DU145 cells after 2 days by sulforhodamine B assay; conditions: DU-145, 48 h; procedure, shortened: as §1
SF-539 = assay: Cytotoxicity against human SF539 cells after 2 days by sulforhodamine B assay; conditions: SF-539, 48 h; procedure, shortened: as §1
HCC 2998 = assay: Cytotoxicity against human HCC2998 cells after 2 days by sulforhodamine B assay; conditions: HCC 2998, 48 h; procedure, shortened: as §1
ACHN = assay: Cytotoxicity against human ACHN cells after 2 days by sulforhodamine B assay; conditions: 48 h; procedure, shortened: as §1
[3] = read-out: LC50 (the source's name)

CC/C(=C(/c1ccc(OCCN(C)C)cc1)c1ccc(OC(=O)CCC(=O)C2=C(C)/C(=C/c3[nH]c(-c4ccc[nH]4)cc3OC)N=C2C)cc1)c1ccccc1
GI50 (RXF 393): 2.35 µM | LC50 (concentration killing 50% of cells) (RXF 393): 73.3 µM | TGI (RXF 393): 13 µM | GI50 (HT-29): 0.44 µM | LC50 (HT-29): 45.7 µM | TGI (HT-29): 11.1 µM | GI50 (RPMI-8226): 1.65 µM | LC50 (concentration killing 50% of cells present at time zero) (RPMI-8226): > 100 µM | TGI (RPMI-8226): 5.64 µM | GI50 (Malme-3M): 2.73 µM | LC50 (Malme-3M): 78.4 µM | TGI (Malme-3M): 6.53 µM | GI50 (CAKI-1): 2.69 µM | LC50 (concentration killing 50% of the cells present at time zero) (CAKI-1): 58.3 µM | TGI (CAKI-1): 16.1 µM | GI50 (SW-620): 0.76 µM | LC50 (concentration killing 50% of cells) (SW-620): > 100 µM | TGI (SW-620): 2.6 µM | GI50 (HOP-92): 0.76 µM | TGI (HOP-92): 4.12 µM | CC50 (HOP-92; [3]): 26.4 µM | GI50 [1]: 3.63 µM | TGI [1]: 16.1 µM | CC50 [1, 3]: 74.5 µM | GI50 (TK-10): 4.9 µM | LC50 (TK-10): 41.7 µM | TGI (TK-10): 15.8 µM | GI50 (PC-3): 1.78 µM | LC50 (concentration killing 50% of cells) (PC-3): 51.1 µM | TGI (PC-3): 17.2 µM | GI50 (SNB-75): 2.47 µM | LC50 (concentration killing 50% of starting cells) (SNB-75): 62.9 µM | TGI (SNB-75): 9.92 µM | GI50 (COLO 205): 1.9 µM | LC50 (concentration killing 50% of cells) (COLO 205): > 100 µM | TGI (COLO 205): 7.26 µM | GI50 (MDA-MB-231): 0.45 µM | LC50 (MDA-MB-231): 20.3 µM | TGI (MDA-MB-231): 2.43 µM | GI50 (A549): 2.66 µM | LC50 (concentration giving 50% net cell kill) (A549): 55.9 µM | TGI (A549): 10.6 µM | GI50 [2]: 1.15 µM | TGI [2]: 4.68 µM | CC50 [2, 3]: 64.6 µM | GI50 (MOLT-4): 0.98 µM | TGI (MOLT-4): 4.22 µM | CC50 (MOLT-4; [3]): > 100 µM | GI50 (IGROV-1): 3.66 µM | LC50 (IGROV-1): > 100 µM | TGI (IGROV-1): 15.3 µM | GI50 (U-251): 1.52 µM | LC50 (U-251): 33.2 µM | TGI (U-251): 7.17 µM | GI50 (A498): 2.96 µM | LC50 (A498): 44.2 µM | TGI (A498): 16.8 µM | GI50 (SNB-19): 5.49 µM | TGI (SNB-19): 21.9 µM | CC50 (SNB-19; [3]): 65.9 µM | GI50 (NCI-H522): 1.95 µM | LC50 (NCI-H522): 28 µM | TGI (NCI-H522): 5.89 µM | GI50 (T47D): 1.35 µM | LC50 (concentration killing 50% of cells) (T47D): > 100 µM | TGI (T47D): 8.13 µM | GI50 (MDA-MB-468): 3.06 µM | LC50 (MDA-MB-468): 61.3 µM | TGI (MDA-MB-468): 15.5 µM | GI50 (786-0): 2.19 µM | LC50 (concentration killing 50% of cells) (786-0): > 100 µM | TGI (786-0): 5.77 µM | GI50 (SF-268): 2.63 µM | LC50 (concentration killing 50% of cells) (SF-268): > 100 µM | TGI (SF-268): 18.3 µM | GI50 (DU-145): 3.28 µM | LC50 (concentration killing 50% of starting cells) (DU-145): 41.2 µM | TGI (DU-145): 16.8 µM | GI50 (SF-539): 2.62 µM | LC50 (SF-539): 40.3 µM | TGI (SF-539): 9.55 µM | GI50 (HCC 2998): 3.83 µM | LC50 (50% lethal concentration) (HCC 2998): 39.9 µM | TGI (HCC 2998): 14.3 µM | GI50 (ACHN): 2.61 µM | LC50 (concentration killing 50% of cells) (ACHN): > 100 µM | TGI (ACHN): 17.1 µM
